Blank lines part the entries; values can stand above or below the molecule they belong to. Activity calls are given as the source filed them. The rule behind the calls is not given here.
What was measured:
[1] = biological target: T1, Melanocortin receptor 3 (Homo sapiens, UniProt P41968); experiment: Agonist activity at human melanocortin 3 receptor expressed in HEK293 cells assessed as cAMP accumulation; type: functional, cell-based
Method in brief: (§1)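 Stably transfected HEK293 cells seeded 48 h before assay (50000 cells/well), rinsed, preincubated 1 min at 37 °C in Earle's balanced salt solution with 0.5 mM IBMX, then given peptide at varying concentrations for 3 min at 37 °C. Stopped with ice-cold Tris/EDTA and boiling 7 min. cAMP measured by [3H]cAMP competition for PKA against a standard curve. EC50 by nonlinear least-squares fit, mean of two experiments in triplicate.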

[2] = biological target: T2, Melanocyte-stimulating hormone receptor (Homo sapiens, UniProt Q01726); experiment: Displacement of [125I]-[Nle4, D-Phe7]alpha-MSH from human melanocortin 1 receptor expressed in HEK293 cells; type: cell-based
Method in brief: (§2)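 Whole HEK293 cells stably expressing each hMCR, seeded 48 h before assay (50000 cells/well), washed in MEM with 25 mM bicarbonate. Cells incubated 40 min at 37 °C with unlabeled peptide plus [125I]-NDP-α-MSH (33.06 pM, 20000 cpm/well) in MEM, 25 mM HEPES pH 7.4, 0.2% BSA, 1 mM 1,10-phenanthroline, leupeptin, bacitracin. Cells washed, lysed with NaOH/Triton X-100, and gamma-counted. IC50 by nonlinear fit, two experiments in triplicate […].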
Target sequence in this assay (Q01726 whole entry): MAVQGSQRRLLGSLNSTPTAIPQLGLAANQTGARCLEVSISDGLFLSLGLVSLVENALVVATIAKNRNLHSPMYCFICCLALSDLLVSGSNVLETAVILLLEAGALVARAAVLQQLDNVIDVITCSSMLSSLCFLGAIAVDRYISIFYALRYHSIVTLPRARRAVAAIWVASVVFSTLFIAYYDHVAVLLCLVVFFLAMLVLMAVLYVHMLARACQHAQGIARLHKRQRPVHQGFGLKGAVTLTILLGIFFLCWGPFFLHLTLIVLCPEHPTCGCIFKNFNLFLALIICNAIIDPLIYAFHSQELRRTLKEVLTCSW

[3] = biological target: T3, Melanocortin receptor 4 (Homo sapiens, UniProt P32245); experiment: Displacement of [125I]-[Nle4, D-Phe7]alpha-MSH from human melanocortin 4 receptor expressed in HEK293 cells; type: cell-based; method in brief: as §2
T3 sequence (P32245 whole entry): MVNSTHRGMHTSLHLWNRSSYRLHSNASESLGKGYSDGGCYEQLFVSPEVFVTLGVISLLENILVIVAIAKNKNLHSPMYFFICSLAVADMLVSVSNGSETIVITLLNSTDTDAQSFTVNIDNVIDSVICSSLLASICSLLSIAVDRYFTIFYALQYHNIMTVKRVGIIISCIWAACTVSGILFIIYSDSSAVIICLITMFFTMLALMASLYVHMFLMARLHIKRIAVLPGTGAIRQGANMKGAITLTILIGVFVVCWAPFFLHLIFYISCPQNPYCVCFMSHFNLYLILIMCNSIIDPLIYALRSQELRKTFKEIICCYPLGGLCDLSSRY

[4] = biological target: T4, Melanocortin receptor 5 (Homo sapiens, UniProt P33032); experiment: Displacement of [125I]-[Nle4, D-Phe7]alpha-MSH from human melanocortin 5 receptor expressed in HEK293 cells; type: cell-based; method in brief: as §2
T4 sequence (P33032 whole entry): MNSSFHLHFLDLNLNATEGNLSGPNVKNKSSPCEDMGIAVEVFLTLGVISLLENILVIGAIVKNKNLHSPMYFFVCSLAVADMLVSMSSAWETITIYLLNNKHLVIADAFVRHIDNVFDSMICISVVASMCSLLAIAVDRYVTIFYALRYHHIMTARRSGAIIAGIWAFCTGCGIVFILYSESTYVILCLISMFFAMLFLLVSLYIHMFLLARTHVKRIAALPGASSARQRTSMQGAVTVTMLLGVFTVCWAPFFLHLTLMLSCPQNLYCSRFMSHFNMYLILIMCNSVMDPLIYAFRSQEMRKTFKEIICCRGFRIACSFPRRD

[5] = biological target: T1, Melanocortin receptor 3; experiment: Displacement of [125I]-[Nle4, D-Phe7]alpha-MSH from human melanocortin 3 receptor expressed in HEK293 cells; type: cell-based; method in brief: as §2
[6] = biological target: T3, Melanocortin receptor 4; experiment: Agonist activity at human melanocortin 4 receptor expressed in HEK293 cells assessed as cAMP accumulation at 10 uM; type: functional, cell-based
Method in brief: (§3)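 cAMP accumulation assay in stably transfected HEK293 cells: 0.5 mM IBMX preincubation, 3 min ligand exposure at 37 °C, [3H]cAMP/PKA binding read-out against a standard curve. The cAMP produced at 10 μM ligand is expressed as percent of that produced by 10 μM MT-II (% max effect).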

[7] = biological target: T2, Melanocyte-stimulating hormone receptor; experiment: Agonist activity at human melanocortin 1 receptor expressed in HEK293 cells assessed as cAMP accumulation at 10 uM; type: functional, cell-based; method in brief: as §3
Target sequence in this assay (Q01726 whole entry, looked up): as the sequence (Q01726 whole entry) above

[8] = biological target: T3, Melanocortin receptor 4; experiment: Agonist activity at human melanocortin 4 receptor expressed in HEK293 cells assessed as cAMP accumulation at 10 uM realtive to MT2; type: functional, cell-based; method in brief: as §3
[9] = biological target: T4, Melanocortin receptor 5; experiment: Agonist activity at human melanocortin 5 receptor expressed in HEK293 cells assessed as cAMP accumulation at 10 uM realtive to MT2; type: functional, cell-based; method in brief: as §3
[10] = biological target: T1, Melanocortin receptor 3; experiment: Agonist activity at human melanocortin 3 receptor expressed in HEK293 cells assessed as cAMP accumulation at 10 uM realtive to MT2; type: functional, cell-based; method in brief: as §3
[11] = biological target: T4, Melanocortin receptor 5; experiment: Agonist activity at human melanocortin 5 receptor expressed in HEK293 cells assessed as cAMP accumulation at 10 uM; type: functional, cell-based; method in brief: as §3
[12] = biological target: T2, Melanocyte-stimulating hormone receptor; experiment: Agonist activity at human melanocortin 1 receptor expressed in HEK293 cells assessed as cAMP accumulation at 10 uM realtive to MT2; type: functional, cell-based; method in brief: as §3
Target sequence in this assay (Q01726 whole entry, looked up): as the sequence (Q01726 whole entry) above

[13] = biological target: T2, Melanocyte-stimulating hormone receptor; experiment: Agonist activity at human melanocortin 1 receptor expressed in HEK293 cells assessed as cAMP accumulation; type: functional, cell-based; method in brief: as §1
Target sequence in this assay (Q01726 whole entry): as above

[14] = biological target: T3, Melanocortin receptor 4; experiment: Agonist activity at human melanocortin 4 receptor expressed in HEK293 cells assessed as cAMP accumulation; type: functional, cell-based; method in brief: as §1
[15] = biological target: T4, Melanocortin receptor 5; experiment: Agonist activity at human melanocortin 5 receptor expressed in HEK293 cells assessed as cAMP accumulation; type: functional, cell-based; method in brief: as §1
[16] = biological target: T1, Melanocortin receptor 3; experiment: Displacement of [125I]-[Nle4, D-Phe7]alpha-MSH from human melanocortin 3 receptor expressed in HEK293 cells at 10 uM; type: cell-based
[17] = biological target: T1, Melanocortin receptor 3; experiment: Agonist activity at human melanocortin 3 receptor expressed in HEK293 cells assessed as cAMP accumulation at 10 uM; type: functional, cell-based; method in brief: as §3
[18] = biological target: T3, Melanocortin receptor 4; experiment: Displacement of [125I]-[Nle4, D-Phe7]alpha-MSH from human melanocortin 4 receptor expressed in HEK293 cells at 10 uM; type: cell-based
[19] = biological target: T4, Melanocortin receptor 5; experiment: Antagonist activity at human melanocortin 5 receptor expressed in HEK293 cells; type: functional, cell-based
Method in brief: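 Antagonism at hMC5R in the HEK293 cAMP assay (IBMX, 3 min at 37 °C, [3H]cAMP/PKA read-out). Four antagonist doses spanning 10−10 to 10−6 M were tested against MT-II agonist dose-response curves. pA2 derived by Schild analysis.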

T1 sequence (P41968 whole entry): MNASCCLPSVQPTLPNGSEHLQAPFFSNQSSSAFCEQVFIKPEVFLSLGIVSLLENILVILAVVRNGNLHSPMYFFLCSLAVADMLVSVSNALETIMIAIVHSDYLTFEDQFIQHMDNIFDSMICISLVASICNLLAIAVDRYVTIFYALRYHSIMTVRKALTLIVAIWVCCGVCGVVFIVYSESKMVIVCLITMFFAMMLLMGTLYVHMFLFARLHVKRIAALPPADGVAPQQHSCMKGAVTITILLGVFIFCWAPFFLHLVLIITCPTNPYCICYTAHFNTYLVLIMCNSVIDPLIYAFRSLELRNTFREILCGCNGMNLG

SMILES: N=C(N)NCCC[C@@H]1NC(=O)[C@@H](Cc2ccccc2)NC(=O)[C@@H]2CCCN2C(=O)c2cc([N+](=O)[O-])ccc2SC[C@@H](C(N)=O)NC(=O)[C@H](Cc2c[nH]c3ccccc23)NC1=O
EC50 [1]: > 1000 nM
IC50 [2]: > 1000 nM
Activity [6]: inactive
IC50 [3]: > 1000 nM
IC50 [4]: 58 nM
IC50 [5]: 380 nM
Activity [7]: inactive
Activity [8]: 0%
Activity [9]: 0%
Activity [10]: > 100%
Activity [11]: inactive
Activity [12]: 0%

SMILES: N=C(N)NCCC[C@@H]1NC(=O)[C@@H](Cc2ccccc2)NC(=O)C2(Cc3ccccc3C2)NC(=O)c2cc([N+](=O)[O-])ccc2SC[C@@H](C(N)=O)NC(=O)[C@H](Cc2c[nH]c3ccccc23)NC1=O
EC50 [1]: > 5000 nM
IC50 [2]: > 1000 nM
Activity [6]: inactive
Activity [16]: inactive
IC50 [4]: 560 nM
Activity [8]: 0%
EC50 [13]: > 1000 nM
Activity [9]: 0%
Activity [10]: 40%
Activity [18]: inactive
Activity [11]: inactive
Activity [12]: 52%

SMILES: N=C(N)NCCC[C@@H]1NC(=O)[C@@H](Cc2ccccc2)NC(=O)[C@H](CC2CCCCC2)NC(=O)c2cc([N+](=O)[O-])ccc2SC[C@@H](C(N)=O)NC(=O)[C@H](Cc2c[nH]c3ccccc23)NC1=O
EC50 [1]: > 4000 nM
IC50 [2]: > 2000 nM
Activity [6]: inactive
IC50 [4]: 38 nM
IC50 [5]: > 1000 nM
Activity [8]: 0%
EC50 [13]: 810 nM
Activity [9]: 0%
Activity [10]: > 100%
Activity [18]: inactive
Activity [11]: inactive
Activity [12]: 92%

SMILES: N=C(N)NCCC[C@@H]1NC(=O)[C@H](Cc2ccc3ccccc3c2)NC(=O)[C@H](Cc2cnc[nH]2)NC(=O)c2cc([N+](=O)[O-])ccc2SC[C@@H](C(N)=O)NC(=O)[C@H](Cc2c[nH]c3ccccc23)NC1=O
Activity [6]: inactive
pA2 [19]: 8.3
Activity [7]: inactive
Activity [8]: 0%
Activity [9]: 0%
Activity [10]: 21%
Activity [11]: inactive
Activity [12]: 0%

Second part, the molecule after the results:

EC50 ([1]; hek293): 50 nM
IC50 ([2]; hek293): > 2000 nM
IC50 ([3]; hek293): > 5000 nM
IC50 ([4]; hek293): 130 nM
IC50 ([5]; hek293): > 1000 nM
SMILES: NC(=O)[C@@H]1CSc2ccc([N+](=O)[O-])cc2C(=O)N[C@@H](Cc2cnc[nH]2)C(=O)N[C@@H](Cc2ccc3ccccc3c2)C(=O)N[C@@H](CCCN=C(N)N)C(=O)N[C@@H](Cc2c[nH]c3ccccc23)C(=O)N1

EC50 [1]: 2 nM
IC50 [2]: 3.7 nM
IC50 [3]: 47 nM
IC50 [4]: 190 nM
IC50 [5]: 40 nM
EC50 [13]: 2 nM
EC50 [14]: 37 nM
EC50 [15]: 44 nM
SMILES: NC(=O)[C@@H]1CSc2ccc([N+](=O)[O-])cc2C(=O)N[C@@H](Cc2cnc[nH]2)C(=O)N[C@H](Cc2ccccc2)C(=O)N[C@@H](CCCN=C(N)N)C(=O)N[C@@H](Cc2c[nH]c3ccccc23)C(=O)N1

IC50 [2]: 1000 nM
Activity [6]: inactive
IC50 [3]: > 1000 nM
Activity [16]: inactive
IC50 [4]: > 2000 nM
Activity [8]: 1%
EC50 [13]: 100 nM
Activity [17]: inactive
Activity [9]: 0%
Activity [10]: 0%
Activity [11]: inactive
Activity [12]: 105%
SMILES: N=C(N)NCCC[C@@H]1NC(=O)[C@@H](Cc2ccccc2)NC(=O)[C@H](Cc2cnc[nH]2)NC(=O)c2cc([N+](=O)[O-])ccc2SC[C@@H](C(N)=O)NC(=O)[C@@H](Cc2c[nH]c3ccccc23)NC1=O

EC50 [1]: 56 nM
IC50 [2]: 180 nM
IC50 [3]: > 1000 nM
IC50 [4]: 340 nM
IC50 [5]: 610 nM
EC50 [13]: 71 nM
SMILES: NC(=O)[C@@H]1CSc2ccc([N+](=O)[O-])cc2C(=O)N[C@@H](Cc2cnc[nH]2)C(=O)N[C@H](Cc2ccccc2)C(=O)N[C@@H](CCCN=C(N)N)C(=O)N[C@@H](Cc2ccc3ccccc3c2)C(=O)N1
